Results reported in ChEMBL document CHEMBL3352693, “Notolutesins A-J, dolabrane-type diterpenoids from the Chinese liverwort Notoscyphus lutescens” (J Nat Prod, 2014).
pIC50: −log10 of the molar value. Where a name gives a salt, the structure may show the parent alone.

How the values were obtained:
Format in all cases: functional, cell-based
[1] = Cytotoxicity against human PC3 cells after 24 hrs by MTT assay; details: PC-3, 24 h
Method in brief: (§1)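 Cells seeded 24 h before treatment, then exposed continuously to a range of compound concentrations (dissolved in DMSO) for 24 h. MTT (5 mg/mL in PBS) added, 4 h at 37 °C, 5% CO2; absorbance read at 570 nm. IC50 (50% growth inhibition) derived from plotted data, untreated cells as 100%; at least three experiments. Taxol and adriamycin as positive controls.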

A549 = experiment: Cytotoxicity against human A549 cells after 24 hrs by MTT assay; details: A549, 24 h; method in brief: as §1
DU-145 = experiment: Cytotoxicity against human DU145 cells after 24 hrs by MTT assay; details: DU-145, 24 h; method in brief: as §1
[2] = Cytotoxicity against human NCI-H1688 cells after 24 hrs by MTT assay; details: NCI-H1688, 24 h; method in brief: as §1

| SMILES | pIC50 [1] | pIC50 (A549) | pIC50 (DU-145) | pIC50 [2] |
| --- | --- | --- | --- | --- |
| COc1cccc2c1C(=O)c1c(O)c3c(c(O)c1C2=O)C[C@@](O)(C(=O)CO)C[C@@H]3O[C@H]1C[C@H](N)[C@H](O)[C@H](C)O1 [DOXORUBICIN HYDROCHLORIDE] | 4.93 | 4.63 | 4.67 | 5.37 |
| C=C[C@@]1(C)CC[C@@]2(C)[C@@H](CC[C@]34COC(=O)C3=C[C@@H](O)C[C@@H]42)C1 | 5.21 | < 5.00 | < 5.00 | < 5.00 |
| CC(=O)O[C@H]1C(=O)[C@@]2(C)[C@H]([C@H](OC(=O)c3ccccc3)[C@]3(O)C[C@H](OC(=O)[C@H](O)[C@@H](NC(=O)c4ccccc4)c4ccccc4)C(C)=C1C3(C)C)[C@]1(OC(C)=O)CO[C@@H]1C[C@@H]2O [PACLITAXEL] | 6.03 | – | 5.75 | 6.07 |
